Test system: MS2 coat protein
Experiment: apparent Kd, MS2 coat protein; higher = weaker binding; RNA-MaP array
Method in brief: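 On an Illumina sequencing chip, sequenced DNA templates served for transcription of the designed RNAs, which were then bound at room temperature by fluorescently labeled MS2 coat protein at 1.5 nM to 3 μM, with or without input ligand. Apparent Kd is the median of the fits to each cluster's binding curve. Only designs measured on at least 10 clusters were kept.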

[1] = designed as: OFF switch for flavin mononucleotide, no ligand
[2] = ligand present: flavin mononucleotide, designed as: OFF switch for flavin mononucleotide
[3] = designed as: ON switch for flavin mononucleotide, no ligand
[4] = ligand present: flavin mononucleotide, designed as: ON switch for flavin mononucleotide
[5] = designed as: OFF switch for tryptophan, no ligand
[6] = ligand present: tryptophan, designed as: OFF switch for tryptophan

## UUAUUCCCGGAGGAUAUCGACGUAUUUGGCGCCCGAGAAGGCCGGACAUGAGGAUCACCCAUGUCCCGUGCUCU
[1]
  apparent Kd: 5.66 nM
[2]
  apparent Kd: 5.82 nM

## CUCUUAGGACAGGAUAUGGAACGCAUGUGUGCUCCAGAAGGGUCUACAUGAGGAUCACCCAUGUUCGGGACGGU
[1]
  apparent Kd: 530 nM
[2]
  apparent Kd: 469 nM

## UCUUCAAUAGUAAGGAUAUCCAUAACAACAUUCAAGGAGAAGGUACAUGAGGAUCACCCAUGUGGAGUCAAUAA
[1]
  apparent Kd: 13.1 nM
[2]
  apparent Kd: 19.8 nM

## AACAAACAUGAGGAUCACCCAUGUGAGGAUAUCAAGUCCAUACCCUAAGAGGGAGUUUUGAGAAGGCACGUGUA
[1]
  apparent Kd: 11.2 nM
[2]
  apparent Kd: 15.1 nM

## CGCUAACAUGAGGAUCACCCAUGUGAGGAUAUUCGCGGCGGACCGGGCUUUGGCGCUCGAAGAAGGCACAACGG
[1]
  apparent Kd: 12.8 nM
[2]
  apparent Kd: 24.5 nM

## UUAAUUCAGUGCCACAUGAGGAUCACCCAUGUCCAUACUCAAAAGGAUAUAUGCGGUUUCUAAGUAUAGAAGGUUUGUACACGA
[3]
  apparent Kd: 130 nM
[4]
  apparent Kd: 89 nM

## GCUCUACAGGAGAAGGUCAUAUCAUCGGUUAUUGAAGGAUAUCCUCAAGGGACGCUGAGGCGUACAUGAGGAUCACCCAUGUCC
[3]
  apparent Kd: 84.1 nM
[4]
  apparent Kd: 52.2 nM

## AGGGCACAUGAGGAUCACCCAUGUAAGGAUAUGGACUUUUUUGCUGUAGUAAUCAUCUCCAGAAGGUACGUCUU
[1]
  apparent Kd: 24.4 nM
[2]
  apparent Kd: 19.6 nM

## GUUCAACGGUGAGGAUAUUGCAGUACGUACGCACAAGAAGGCACUCCAUAGCACAGGGUGCACAUGAGGAUCACCCAUGUGGUC
[1]
  apparent Kd: 494 nM
[2]
  apparent Kd: 224 nM

## AUUGACUCAGAGAAGGGACUCAACAUGAGGAUCACCCAUGUUCUUUCGAAUAAAGGCUCUUAGGGUCAGGAUAUCUGUACGUAA
[3]
  apparent Kd: 9.6 nM
[4]
  apparent Kd: 9.99 nM

## UCAGAUGUGAAGGAUAUUCCGCGAGCAGCUACGGAAGAAGGUCAAACAUGAGGAUCACCCAUGUGUCUCCCGGG
[1]
  apparent Kd: 14.4 nM
[2]
  apparent Kd: 22.4 nM

## UAAUAGAAAGGAUAUACAUAGGUUGGCUAAUGACGUUCCGAACAUGAGGAUCACCCAUGUAGAAGGUUCUGCGU
[1]
  apparent Kd: 12.4 nM
[2]
  apparent Kd: 29.5 nM

## GCCCUGCGCCCGGGACCGGCAAGAUCCAUGCGAGGACCGGUACGGCCGCCACUCGCAGACGUACAUGAGGAUCACCCAUGUCCUC
[5]
  apparent Kd: 565 nM
[6]
  apparent Kd: 663 nM

## GGAUACUUUGGAGGAUAUAAUUUUAUCAUCACUUGUGAUCGAUGACAUGAGGAUCACCCAUGUAAUUAGAAGGCCAUUAAUUAC
[3]
  apparent Kd: 239 nM
[4]
  apparent Kd: 38.4 nM

## CCAGCAUGGCAGACCAUACAUGAGGAUCACCCAUGUAGAAGCUAGGAUAUAAAUGUAACACACUAUUAGAAGGAGCGCUACCUU
[1]
  apparent Kd: 8.55 nM
[2]
  apparent Kd: 6.51 nM

## CGAUACCAUGGUCAGGAUAUGAAACAGCUGACAUGAGGAUCACCCAUGUGAUAGGCAGGUGGACUUCAGAAGGGACACAUACACCA
[3]
  apparent Kd: 184 nM
[4]
  apparent Kd: 50.2 nM

## AGAACCCAAGAGGAUACCAGAACGACAAUCAAAUCUUUUUACAUGAGGAUCACCCAUGUUUUCCCUUGGCAGCCUCAUGCACGAC
Designed as: OFF switch for theophylline, no ligand
  apparent Kd: 72.1 nM
Ligand present: theophylline, designed as: OFF switch for theophylline
  apparent Kd: 60.8 nM

## UAGUCAUCGGCAGGAUAUUCGCUAGUAGACUAUGAAGAAGGGCCACGUACCUCACAAACAUGAGGAUCACCCAUGUAUCUGGAC
[1]
  apparent Kd: 39.2 nM
[2]
  apparent Kd: 29 nM

## CAACUGCUUGAGCUUACUUAUUGGACUUCCCGAGGACCGGUACGGCCGCCACUCGCAGGGACACAUGAGGAUCACCCAUGUAAAG
[5]
  apparent Kd: 15.7 nM
[6]
  apparent Kd: 16.2 nM

## CCCGGUGACUAGAAGGCGCCACAUGAGGAUCACCCAUGUAUCAAAGACCGGUGAUUGCCGACGGGCGAGGAUAUAGGUGCGACG
[1]
  apparent Kd: 8.18 nM
[2]
  apparent Kd: 14.5 nM

## UGCUGCUCGAGAGGAUAUACGAAAUGGAACAUGAGGAUCACCCAUGUAUAUCUCCACAAACAGACGUAGAAGGCACAAUAAGGA
[3]
  apparent Kd: 58.2 nM
[4]
  apparent Kd: 45.8 nM

## ACAGCAAACGUAGGAUAUGGGAGAACAUGAGGAUCACCCAUGUGGAAGUACGAGUUCGCUACAUACCAGAAGGACGAAAUCUAC
[3]
  apparent Kd: 156 nM
[4]
  apparent Kd: 35.8 nM

## GGCUUCCCAAGAGGAUAUGCGGUAAUUAUCUACAUGAGGAUCACCCAUGUUUUUAACUCAAGUCCGCAGAAGGCUUAAGGAUAU
[3]
  apparent Kd: 5.13 nM
[4]
  apparent Kd: 5 nM

## ACUGCUGUAGGAUAUCAACGAAAUAACAUGAGGAUCACCCAUGUGGCAGUGAUCAGCAGUUGAGAAGGACAUGGCC
[1]
  apparent Kd: 10.9 nM
[2]
  apparent Kd: 11.3 nM

## GGGAUCGGAGGAUAUCGGUGGUUUAACAUGAGGAUCACCCAUGUGAAUAAACAAGUGGAGCGAGAAGGCCGGCGCU
[1]
  apparent Kd: 14.7 nM
[2]
  apparent Kd: 9.97 nM

## GAUAUACAUGAGGAUCACCCAUGUCCAAAUUAAGUUUUAGUAUAGGAUAUUGACCGCUAGGAUGUCAAGAAGGAUACCCGAGGU
[3]
  apparent Kd: 14.8 nM
[4]
  apparent Kd: 7.52 nM

Source: the EternaBench riboswitch data
